ChEMBL document CHEMBL4828711, “Development of a selective matrix metalloproteinase 13 (MMP-13) inhibitor for the treatment of Osteoarthritis” (Eur J Med Chem, 2021)
One block for each compound: values may come before it. Calls of active or inactive are those of the source. The calls are words filed in the database; no cut-off is given here.

What was measured:
[1] = biological target: Macrophage metalloelastase (Homo sapiens, UniProt P39900); assay: Inhibition of recombinant human MMP12 using QXL520-gamma-Abu-Pro-Cha-Abu-Smc-His-Ala-Dab(5-FAM)-Ala-Lys-NH2 as substrate measured every 5 mins for 2 hrs by FRET assay
Outline: (§1)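 FRET assay with the catalytic domain of recombinant human MMP and a 5-FAM/QXL520 peptide substrate. Buffer was HEPES pH 7.5 with CaCl2, 0.01% Brij-35, 0.1 mg/ml BSA and 5% DMSO. Enzyme and compound were preincubated 10 min, then substrate was added. Fluorescence (ex 490/em 520 nm) was read every 5 min for 2 h at room temperature, and the initial linear slope was used. Curves had 12 doses, 3-fold dilutions from 100 μM, run in duplicate and averaged.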

Stromelysin-2 = Stromelysin-2 (Homo sapiens, UniProt P09238); assay: Inhibition of recombinant human MMP10 using QXL520-gamma-Abu-Pro-Cha-Abu-Smc-His-Ala-Dab(5-FAM)-Ala-Lys-NH2 as substrate measured every 5 mins for 2 hrs by FRET assay
[2] = biological target: Matrix metalloproteinase-9 (Homo sapiens, UniProt P14780); assay: Inhibition of recombinant human MMP9 using QXL520-gamma-Abu-Pro-Cha-Abu-Smc-His-Ala-Dab(5-FAM)-Ala-Lys-NH2 as substrate measured every 5 mins for 2 hrs by FRET assay; outline: as §1
Neutrophil collagenase = Neutrophil collagenase (Homo sapiens, UniProt P22894); assay: Inhibition of recombinant human MMP8 using QXL520-gamma-Abu-Pro-Cha-Abu-Smc-His-Ala-Dab(5-FAM)-Ala-Lys-NH2 as substrate measured every 5 mins for 2 hrs by FRET assay; outline: as §1
Matrilysin = biological target: T1, Matrilysin (Homo sapiens, UniProt P09237); assay: Inhibition of recombinant human MMP7 using QXL520-gamma-Abu-Pro-Cha-Abu-Smc-His-Ala-Dab(5-FAM)-Ala-Lys-NH2 as substrate measured every 5 mins for 2 hrs by FRET assay; outline: as §1
T1 sequence (P09237 whole entry): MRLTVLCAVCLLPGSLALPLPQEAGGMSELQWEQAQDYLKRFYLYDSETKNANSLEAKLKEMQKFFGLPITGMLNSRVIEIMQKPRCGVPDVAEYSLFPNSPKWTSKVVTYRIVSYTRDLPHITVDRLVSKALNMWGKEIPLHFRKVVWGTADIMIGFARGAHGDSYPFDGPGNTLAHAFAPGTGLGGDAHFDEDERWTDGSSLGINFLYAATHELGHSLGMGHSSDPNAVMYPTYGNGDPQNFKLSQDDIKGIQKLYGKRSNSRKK

Stromelysin-1 = Stromelysin-1 (Homo sapiens, UniProt P08254); assay: Inhibition of recombinant human MMP3 using QXL520-gamma-Abu-Pro-Cha-Abu-Smc-His-Ala-Dab(5-FAM)-Ala-Lys-NH2 as substrate measured every 5 mins for 2 hrs by FRET assay; outline: as §1
[3] = biological target: 72 kDa type IV collagenase (Homo sapiens, UniProt P08253); assay: Inhibition of recombinant human MMP2 using QXL520-gamma-Abu-Pro-Cha-Abu-Smc-His-Ala-Dab(5-FAM)-Ala-Lys-NH2 as substrate measured every 5 mins for 2 hrs by FRET assay; outline: as §1
Interstitial collagenase = biological target: T2, Interstitial collagenase (Homo sapiens, UniProt P03956); assay: Inhibition of recombinant human MMP1 using QXL520-gamma-Abu-Pro-Cha-Abu-Smc-His-Ala-Dab(5-FAM)-Ala-Lys-NH2 as substrate measured every 5 mins for 2 hrs by FRET assay; outline: as §1
T2 sequence (P03956 whole entry): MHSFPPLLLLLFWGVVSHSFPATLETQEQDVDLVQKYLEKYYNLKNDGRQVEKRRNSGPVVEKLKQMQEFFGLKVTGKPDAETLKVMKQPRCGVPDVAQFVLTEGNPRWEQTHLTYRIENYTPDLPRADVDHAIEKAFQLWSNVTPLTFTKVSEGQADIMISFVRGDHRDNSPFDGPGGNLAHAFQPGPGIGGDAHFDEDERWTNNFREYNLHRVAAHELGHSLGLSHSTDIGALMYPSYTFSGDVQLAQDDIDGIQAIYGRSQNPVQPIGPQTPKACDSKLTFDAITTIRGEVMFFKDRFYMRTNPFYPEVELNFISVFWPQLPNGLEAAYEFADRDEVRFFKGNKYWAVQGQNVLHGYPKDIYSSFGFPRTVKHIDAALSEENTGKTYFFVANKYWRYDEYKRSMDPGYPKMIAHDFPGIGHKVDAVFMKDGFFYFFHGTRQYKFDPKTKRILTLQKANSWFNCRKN

Collagenase 3 [4] = biological target: T3, Collagenase 3 (Homo sapiens, UniProt P45452); assay: Inhibition of recombinant human MMP13 using QXL520-gamma-Abu-Pro-Cha-Abu-Smc-His-Ala-Dab(5-FAM)-Ala-Lys-NH2 as substrate measured every 5 mins for 2 hrs by FRET assay
Outline: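 Catalytic domain of human recombinant MMP-13. Buffer: HEPES pH 7.5, CaCl2, 0.01% Brij-35, 0.1 mg/ml BSA and 5% DMSO. Compound was preincubated with enzyme for 10 min before substrate addition. Fluorescence (ex 490, em 520 nm) was read at room temperature. IC50 came from initial linear slopes over 12 doses, 3-fold dilutions from 100 μM, in duplicate, reported as the mean.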

[5] = biological target: Matrix metalloproteinase-14 (Homo sapiens, UniProt P50281); assay: Inhibition of recombinant human MMP14 using QXL520-gamma-Abu-Pro-Cha-Abu-Smc-His-Ala-Dab(5-FAM)-Ala-Lys-NH2 as substrate measured every 5 mins for 2 hrs by FRET assay; outline: as §1
[6] = Stability in rat liver microsomes assessed as parent compound remaining at 1 uM measured after 60 mins in presence of NADPH by LC-MS/MS analysis; assay type: ADME, Microsome; settings: read-out: Stability
Outline: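 Compound at 1 μM was incubated with 0.3 mg/ml rat liver microsomes in 100 mM potassium phosphate pH 7.4 with 2 mM NADPH and 3 mM MgCl2, in duplicate at 37 °C for 60 min. A control without NADPH was run alongside. Samples at 0 and 60 min were quenched in cold acidified acetonitrile with internal standards, and percent parent remaining was measured by LC-MS/MS.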

Rattus norvegicus [7] = assay: Chondro-protective activity in MIA-induced Sprague-Dawley rat osteoarthritis model assessed as reduction in proteoglycan loss on MTP at 1 mg, ia administered once per week for 3 weeks starting from 5 days post MIA treatment and measured after 26 days post MIA injection; assay type: functional; set-up: scale not given: the % may be the effect or the level left
Outline: (§2)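 Male Sprague-Dawley rats (175–200 g) received 2 mg MIA in 40 μl into the right knee. Saline suspensions were given intra-articularly on days 5, 12 and 19, with 8 rats per group and 5 naive rats. Right knees were taken on day 26, then formalin-fixed, decalcified, paraffin-sectioned and toluidine blue-stained. A veterinary pathologist scored cell loss (area without viable chondrocytes), proteoglycan loss (staining intensity), bone resorption and osteophytes. Statistics were ANOVA or Kruskal-Wallis with post-tests versus vehicle.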

Rattus norvegicus [8] = assay: Chondro-protective activity in MIA-induced Sprague-Dawley rat osteoarthritis model assessed as reduction in cell loss on lateral tibial plateau at 1 mg, ia administered once per week for 3 weeks starting from 5 days post MIA treatment and measured after 26 days post MIA injection; assay type: functional; set-up: scale not given: the % may be the effect or the level left; outline: as §2
Rattus norvegicus [9] = assay: Chondro-protective activity in MIA-induced Sprague-Dawley rat osteoarthritis model assessed as reduction in proteoglycan loss on LTP at 1 mg, ia administered once per week for 3 weeks starting from 5 days post MIA treatment and measured after 26 days post MIA injection; assay type: functional; set-up: scale not given: the % may be the effect or the level left; outline: as §2
Rattus norvegicus [10] = assay: Chondro-protective activity in MIA-induced Sprague-Dawley rat osteoarthritis model assessed as reduction in proteoglycan loss on LFC at 1 mg, ia administered once per week for 3 weeks starting from 5 days post MIA treatment and measured after 26 days post MIA injection; assay type: functional; set-up: scale not given: the % may be the effect or the level left; outline: as §2
Collagenase 3 [11] = biological target: T3, Collagenase 3; assay: Inhibition of MMP13 (unknown origin); outline: as §1
Rattus norvegicus [12] = assay: Chondro-protective activity in MIA-induced Sprague-Dawley rat osteoarthritis model assessed as reduction of cell loss at 0.06 mg, ia administered once per week for 3 weeks starting from 5 days post MIA treatment and measured after 26 days post MIA injection; assay type: functional, organism-based; outline: as §2
Rattus norvegicus [13] = assay: Chondro-protective activity in MIA-induced Sprague-Dawley rat osteoarthritis model assessed as reduction of bone resorption in medial femoral condyle at 0.06 mg, ia administered once per week for 3 weeks starting from 5 days post MIA treatment and measured after 26 days post MIA injection; assay type: functional; set-up: scale not given: the % may be the effect or the level left; outline: as §2
Rattus norvegicus [14] = assay: Chondro-protective activity in MIA-induced Sprague-Dawley rat osteoarthritis model assessed as reduction of bone resorption in lateral femoral condyle at 0.06 mg, ia administered once per week for 3 weeks starting from 5 days post MIA treatment and measured after 26 days post MIA injection; assay type: functional; set-up: scale not given: the % may be the effect or the level left; outline: as §2
Rattus norvegicus [15] = assay: Chondro-protective activity in MIA-induced Sprague-Dawley rat osteoarthritis model assessed as reduction of bone resorption in tibia at 0.06 mg, ia administered once per week for 3 weeks starting from 5 days post MIA treatment and measured after 26 days post MIA injection; assay type: functional; set-up: scale not given: the % may be the effect or the level left; outline: as §2
Rattus norvegicus [16] = assay: Chondro-protective activity in MIA-induced Sprague-Dawley rat osteoarthritis model assessed as reduction of osteophyte score at 0.06 mg, ia administered once per week for 3 weeks starting from 5 days post MIA treatment and measured after 26 days post MIA injection; assay type: functional; set-up: scale not given: the % may be the effect or the level left; outline: as §2
[17] = Stability in rat liver microsomes; assay type: ADME, Microsome
Outline: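 Rat liver microsomes at 0.3 mg/ml protein with 1 μM compound, in 100 mM potassium phosphate pH 7.4, 2 mM NADPH, 3 mM MgCl2. Incubated in duplicate for 60 min at 37 °C with shaking, with a duplicate NADPH-free control. Sampled at T=0 and 60 min into cold acidified acetonitrile with internal standards. Percent parent remaining measured by LC-MS/MS (ESI, MRM).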

Stromelysin-2, sequence (P09238 whole entry): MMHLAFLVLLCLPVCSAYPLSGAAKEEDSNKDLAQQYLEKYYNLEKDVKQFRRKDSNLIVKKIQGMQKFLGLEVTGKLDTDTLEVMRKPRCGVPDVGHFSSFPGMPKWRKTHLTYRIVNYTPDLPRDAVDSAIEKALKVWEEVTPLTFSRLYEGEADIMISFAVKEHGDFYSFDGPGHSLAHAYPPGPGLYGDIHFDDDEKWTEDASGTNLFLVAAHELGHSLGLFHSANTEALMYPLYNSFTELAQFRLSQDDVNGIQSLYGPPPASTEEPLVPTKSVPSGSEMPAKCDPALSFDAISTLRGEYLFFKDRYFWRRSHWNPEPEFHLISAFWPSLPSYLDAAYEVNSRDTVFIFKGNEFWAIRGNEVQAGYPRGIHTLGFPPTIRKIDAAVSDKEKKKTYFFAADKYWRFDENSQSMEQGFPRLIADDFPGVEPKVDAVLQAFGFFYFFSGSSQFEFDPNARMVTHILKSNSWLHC
Stromelysin-1, sequence (P08254 whole entry): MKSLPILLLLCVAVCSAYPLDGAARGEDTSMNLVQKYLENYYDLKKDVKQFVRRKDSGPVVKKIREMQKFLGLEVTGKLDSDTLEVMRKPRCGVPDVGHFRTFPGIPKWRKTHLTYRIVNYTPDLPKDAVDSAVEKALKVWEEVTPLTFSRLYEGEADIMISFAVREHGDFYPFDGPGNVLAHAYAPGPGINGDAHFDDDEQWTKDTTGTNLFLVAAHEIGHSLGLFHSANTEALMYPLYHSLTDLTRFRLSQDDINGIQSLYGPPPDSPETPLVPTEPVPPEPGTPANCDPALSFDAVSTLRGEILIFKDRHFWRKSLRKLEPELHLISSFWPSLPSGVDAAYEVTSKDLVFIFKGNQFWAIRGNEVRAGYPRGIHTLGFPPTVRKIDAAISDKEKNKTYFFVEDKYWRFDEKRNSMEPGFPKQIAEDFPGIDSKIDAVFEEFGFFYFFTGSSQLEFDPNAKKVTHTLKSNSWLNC
72 kDa type IV collagenase, sequence (P08253 whole entry): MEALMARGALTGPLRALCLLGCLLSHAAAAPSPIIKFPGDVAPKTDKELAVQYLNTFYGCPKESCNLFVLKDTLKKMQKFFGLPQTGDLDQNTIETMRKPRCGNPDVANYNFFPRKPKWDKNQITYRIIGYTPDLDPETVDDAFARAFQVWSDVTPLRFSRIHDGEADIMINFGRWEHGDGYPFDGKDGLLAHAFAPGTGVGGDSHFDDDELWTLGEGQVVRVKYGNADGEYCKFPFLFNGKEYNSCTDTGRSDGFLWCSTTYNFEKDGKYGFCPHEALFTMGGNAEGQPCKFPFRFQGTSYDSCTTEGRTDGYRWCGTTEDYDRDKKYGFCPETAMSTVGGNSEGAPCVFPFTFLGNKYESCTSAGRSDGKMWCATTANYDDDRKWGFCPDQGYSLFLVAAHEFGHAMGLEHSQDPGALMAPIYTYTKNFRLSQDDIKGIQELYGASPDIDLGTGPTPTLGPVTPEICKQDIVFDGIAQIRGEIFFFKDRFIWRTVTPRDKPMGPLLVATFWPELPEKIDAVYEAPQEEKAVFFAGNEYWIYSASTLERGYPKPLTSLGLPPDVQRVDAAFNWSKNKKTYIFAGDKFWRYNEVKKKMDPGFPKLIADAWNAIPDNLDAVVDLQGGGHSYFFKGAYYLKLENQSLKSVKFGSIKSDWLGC
Matrix metalloproteinase-9, sequence (P14780 whole entry): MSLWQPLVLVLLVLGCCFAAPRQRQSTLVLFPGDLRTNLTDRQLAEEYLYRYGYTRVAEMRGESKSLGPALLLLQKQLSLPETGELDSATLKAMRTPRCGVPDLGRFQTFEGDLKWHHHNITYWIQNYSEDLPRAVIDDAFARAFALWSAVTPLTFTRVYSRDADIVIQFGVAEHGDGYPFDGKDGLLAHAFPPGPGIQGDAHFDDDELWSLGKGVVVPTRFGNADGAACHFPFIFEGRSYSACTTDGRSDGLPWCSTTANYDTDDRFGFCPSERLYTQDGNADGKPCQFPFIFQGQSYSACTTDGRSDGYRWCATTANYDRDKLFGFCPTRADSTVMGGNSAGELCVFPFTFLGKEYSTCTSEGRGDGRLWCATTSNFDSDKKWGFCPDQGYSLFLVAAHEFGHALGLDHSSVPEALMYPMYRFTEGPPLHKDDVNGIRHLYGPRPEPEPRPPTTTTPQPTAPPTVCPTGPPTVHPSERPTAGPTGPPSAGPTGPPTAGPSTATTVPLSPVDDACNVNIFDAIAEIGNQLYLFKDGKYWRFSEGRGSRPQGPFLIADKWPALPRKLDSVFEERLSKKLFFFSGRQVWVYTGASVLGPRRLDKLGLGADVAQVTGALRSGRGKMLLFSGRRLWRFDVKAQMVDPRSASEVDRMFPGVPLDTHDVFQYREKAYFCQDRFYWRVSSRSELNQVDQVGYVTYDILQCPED
Macrophage metalloelastase, sequence (P39900 whole entry, the tested form may be a part): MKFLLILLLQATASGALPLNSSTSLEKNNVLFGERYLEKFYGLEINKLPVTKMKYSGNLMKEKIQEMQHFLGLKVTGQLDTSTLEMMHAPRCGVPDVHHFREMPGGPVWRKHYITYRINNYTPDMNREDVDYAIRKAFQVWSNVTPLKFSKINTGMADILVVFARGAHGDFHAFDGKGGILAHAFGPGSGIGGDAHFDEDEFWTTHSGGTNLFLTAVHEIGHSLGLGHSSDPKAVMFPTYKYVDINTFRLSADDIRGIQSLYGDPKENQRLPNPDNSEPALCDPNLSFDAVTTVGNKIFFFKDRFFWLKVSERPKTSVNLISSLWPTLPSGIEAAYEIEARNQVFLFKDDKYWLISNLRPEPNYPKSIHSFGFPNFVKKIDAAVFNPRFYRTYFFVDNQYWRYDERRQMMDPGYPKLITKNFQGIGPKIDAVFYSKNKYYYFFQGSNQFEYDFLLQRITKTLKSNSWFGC
Neutrophil collagenase, sequence (P22894 whole entry): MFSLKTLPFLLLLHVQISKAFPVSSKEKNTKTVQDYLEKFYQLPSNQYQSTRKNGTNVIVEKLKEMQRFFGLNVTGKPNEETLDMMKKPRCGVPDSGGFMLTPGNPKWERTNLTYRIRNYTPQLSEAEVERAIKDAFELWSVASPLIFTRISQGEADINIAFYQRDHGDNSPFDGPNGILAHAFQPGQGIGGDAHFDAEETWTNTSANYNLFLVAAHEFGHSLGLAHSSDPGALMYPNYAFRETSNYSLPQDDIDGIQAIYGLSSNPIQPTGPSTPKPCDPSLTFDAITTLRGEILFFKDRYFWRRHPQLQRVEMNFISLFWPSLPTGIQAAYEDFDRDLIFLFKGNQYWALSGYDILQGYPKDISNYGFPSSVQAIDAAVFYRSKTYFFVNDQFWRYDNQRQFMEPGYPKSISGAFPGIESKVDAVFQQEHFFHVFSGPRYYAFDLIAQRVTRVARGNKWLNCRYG

IC50 [1]: > 100 µM
IC50 (Stromelysin-2): 1000 nM
IC50 [2]: 74 µM
IC50 (Neutrophil collagenase): 98 µM
IC50 (Matrilysin): > 100 µM
IC50 (Stromelysin-1): > 100 µM
IC50 [3]: > 100 µM
IC50 (Interstitial collagenase): > 100 µM
IC50 (Collagenase 3 [4]): 4.8 nM
IC50 [5]: > 100 µM
remaining at 1 h, 1 µM [6]: 99%
Compound: [2H]C([2H])(NC(=O)c1cc(C(=O)NCc2ccc(F)c(C)c2)ncn1)c1ccc(C(=O)O)cc1
Activity (Rattus norvegicus [7]): 15%
Activity (Rattus norvegicus [8]): 8%
Activity (Rattus norvegicus [9]): 15%
Activity (Rattus norvegicus [10]): 15%

IC50 (Collagenase 3 [11]): < 10 nM
Compound: C[C@H](NC(=O)c1cc(C(=O)NCc2ccc(-c3nnn[nH]3)cc2)ncn1)c1ccccc1

Compound: C[C@]12C=CC(=O)C=C1CC[C@H]1[C@@H]3C[C@@H](O)[C@](O)(C(=O)CO)[C@@]3(C)C[C@H](O)[C@@]12F [TRIAMCINOLONE]
Activity (Rattus norvegicus [12]): inactive
Activity (Rattus norvegicus [13]): 49%
Activity (Rattus norvegicus [14]): 49%
Activity (Rattus norvegicus [15]): 34%
Activity (Rattus norvegicus [16]): 40%

IC50 (Collagenase 3 [11]): > 100 nM
Compound: C[C@@H](NC(=O)c1cc(C(=O)NCc2ccc(-c3nnn[nH]3)cc2)ncn1)c1ccccc1

remaining at 1 h, 1 µM [6]: 90%
Compound: Cc1cc(CNC(=O)c2cc(C(=O)NCc3ccc(C(=O)O)cc3)ncn2)ccc1F

Stability [17]: 0.6%
Compound: Cc1cc(CNC(=O)c2cc(C(=O)NCc3ccc(F)c(C)c3)ncn2)ccc1F
